Results taken from ChEMBL document CHEMBL5303300, “EUbOPEN Chemogenomics Library - Multiplex” (2023).
“And” between values parts separate entries of the source, which are not always exact repeats. Equal entries are not always repeated.

Legend:
Type in all cases: toxicity, cell-based
Fibroblast = experiment: Multiplex assay against human fibroblast; conditions: number of replicates 2
Method in brief: (§1)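 Tubulin, mitochondrial-mass and membrane-permeability phenotypes are per cents of healthy-nucleus cells. Cells were gated by CellPathfinder machine learning into Hoechst high-intensity objects or normal cells, normal cells into healthy, pyknosed or fragmented nuclei, and pyknosed cells into mitotic or apoptotic. Before that, live cells stained at seeding with Hoechst33342, BioTracker Green Microtubule Cytoskeleton Dye, MitoTracker Red and Annexin V Alexa Fluor 680 were imaged on a CQ1 microscope at 37°C and 5% CO2 after compound addition.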

HEK-293T = experiment: Multiplex assay against HEK293T; conditions: human, number of replicates 2; method in brief: as §1
U2OS = experiment: Multiplex assay against U2OS; conditions: human, number of replicates 2; method in brief: as §1
[1] = 12 h, 1 µM, compound concentration 1 uM
[2] = 12 h, 10 µM, compound concentration 10 uM
[3] = 24 h, 1 µM, compound concentration 1 uM
[4] = 24 h, 10 µM, compound concentration 10 uM
[5] = 48 h, 1 µM, compound concentration 1 uM
[6] = 48 h, 10 µM, compound concentration 10 uM

## COc1c(OCCCN2CCOCC2)ccc2c1N=C(NC(=O)c1cnc(N)nc1)N1CCN=C21 [COPANLISIB]
Fibroblast; [1]
  Population Apoptotic (%): 39% and 50%
  Population Fragmented Nuclei (%): 8% and 10%
  Population Healthy Nuclei (%): 65% and 63%
  Population Hoechst High Intensity Objects (%): 0%
  Population Membrane Permeable-Phenotype (%): 1% and 7%
  Population Mitochondria Different-Phenotype (%): 0% and 3%
  Population Mitotic Cells (%): 60% and 50%
  Population Normal (%): 100%
  Population Pyknosed Nuclei (%): 26%
  Population Tubulin-Different-Phenotype (%): 1% and 7%
  Total Cell Count: 157 and 180
Fibroblast; [2]
  Population Apoptotic (%): 52% and 45%
  Population Fragmented Nuclei (%): 10% and 13%
  Population Healthy Nuclei (%): 77% and 74%
  Population Hoechst High Intensity Objects (%): 0%
  Population Membrane Permeable-Phenotype (%): 7% and 2%
  Population Mitochondria Different-Phenotype (%): 3% and 2%
  Population Mitotic Cells (%): 47% and 54%
  Population Normal (%): 100%
  Population Pyknosed Nuclei (%): 12% and 11%
  Total Cell Count: 149 and 188
Fibroblast; [3]
  Population Apoptotic (%): 48% and 57%
  Population Fragmented Nuclei (%): 14% and 8%
  Population Healthy Nuclei (%): 60% and 71%
  Population Hoechst High Intensity Objects (%): 0%
  Population Membrane Permeable-Phenotype (%): 2% and 5%
  Population Mitochondria Different-Phenotype (%): 1% and 2%
  Population Mitotic Cells (%): 51% and 42%
  Population Normal (%): 100%
  Population Pyknosed Nuclei (%): 25% and 20%
  Population Tubulin-Different-Phenotype (%): 2% and 5%
  Total Cell Count: 155 and 165
Fibroblast; [4]
  Population Apoptotic (%): 76% and 60%
  Population Fragmented Nuclei (%): 18% and 16%
  Population Healthy Nuclei (%): 63% and 72%
  Population Hoechst High Intensity Objects (%): 0%
  Population Membrane Permeable-Phenotype (%): 3% and 0%
  Population Mitochondria Different-Phenotype (%): 2% and 1%
  Population Mitotic Cells (%): 23% and 39%
  Population Normal (%): 100%
  Population Pyknosed Nuclei (%): 17% and 11%
  Population Tubulin-Different-Phenotype (%): 9% and 2%
  Total Cell Count: 174 and 209
Fibroblast; [5]
  Population Apoptotic (%): 73% and 57%
  Population Fragmented Nuclei (%): 7% and 14%
  Population Healthy Nuclei (%): 70% and 71%
  Population Hoechst High Intensity Objects (%): 0%
  Population Membrane Permeable-Phenotype (%): 6% and 10%
  Population Mitochondria Different-Phenotype (%): 0%
  Population Mitotic Cells (%): 26% and 42%
  Population Normal (%): 100%
  Population Pyknosed Nuclei (%): 21% and 14%
  Population Tubulin-Different-Phenotype (%): 2% and 3%
  Total Cell Count: 140 and 176
Fibroblast; [6]
  Population Apoptotic (%): 68% and 77%
  Population Fragmented Nuclei (%): 15% and 18%
  Population Healthy Nuclei (%): 70%
  Population Hoechst High Intensity Objects (%): 1% and 0%
  Population Membrane Permeable-Phenotype (%): 11% and 4%
  Population Mitochondria Different-Phenotype (%): 1% and 2%
  Population Mitotic Cells (%): 32% and 22%
  Population Normal (%): 98% and 100%
  Population Pyknosed Nuclei (%): 14% and 10%
  Total Cell Count: 176 and 205
HEK-293T; [1]
  Population Apoptotic (%): 66% and 65%
  Population Fragmented Nuclei (%): 7% and 3%
  Population Healthy Nuclei (%): 66% and 82%
  Population Hoechst High Intensity Objects (%): 14% and 12%
  Population Membrane Permeable-Phenotype (%): 2% and 1%
  Population Mitochondria Different-Phenotype (%): 43% and 39%
  Population Mitotic Cells (%): 33% and 34%
  Population Normal (%): 85% and 87%
  Population Pyknosed Nuclei (%): 25% and 13%
  Population Tubulin-Different-Phenotype (%): 57% and 58%
  Total Cell Count: 337 and 345
HEK-293T; [2]
  Population Apoptotic (%): 67% and 62%
  Population Fragmented Nuclei (%): 7% and 2%
  Population Healthy Nuclei (%): 74% and 83%
  Population Hoechst High Intensity Objects (%): 13% and 11%
  Population Membrane Permeable-Phenotype (%): 1% and 0%
  Population Mitochondria Different-Phenotype (%): 60% and 66%
  Population Mitotic Cells (%): 32% and 37%
  Population Normal (%): 86% and 88%
  Population Pyknosed Nuclei (%): 18% and 13%
  Population Tubulin-Different-Phenotype (%): 68% and 71%
  Total Cell Count: 237 and 220
HEK-293T; [3]
  Population Apoptotic (%): 76% and 67%
  Population Fragmented Nuclei (%): 5% and 3%
  Population Healthy Nuclei (%): 74% and 80%
  Population Hoechst High Intensity Objects (%): 16% and 20%
  Population Membrane Permeable-Phenotype (%): 1%
  Population Mitochondria Different-Phenotype (%): 35% and 33%
  Population Mitotic Cells (%): 23% and 32%
  Population Normal (%): 83% and 79%
  Population Pyknosed Nuclei (%): 20% and 15%
  Population Tubulin-Different-Phenotype (%): 56% and 60%
  Total Cell Count: 382 and 316
HEK-293T; [4]
  Population Apoptotic (%): 80% and 50%
  Population Fragmented Nuclei (%): 6% and 2%
  Population Healthy Nuclei (%): 76% and 82%
  Population Hoechst High Intensity Objects (%): 20% and 16%
  Population Membrane Permeable-Phenotype (%): 2% and 1%
  Population Mitochondria Different-Phenotype (%): 52% and 58%
  Population Mitotic Cells (%): 19% and 50%
  Population Normal (%): 79% and 83%
  Population Pyknosed Nuclei (%): 17% and 15%
  Population Tubulin-Different-Phenotype (%): 67% and 68%
  Total Cell Count: 229 and 189
HEK-293T; [5]
  Population Apoptotic (%): 62% and 63%
  Population Fragmented Nuclei (%): 9% and 12%
  Population Healthy Nuclei (%): 75% and 78%
  Population Hoechst High Intensity Objects (%): 20% and 26%
  Population Membrane Permeable-Phenotype (%): 1% and 3%
  Population Mitochondria Different-Phenotype (%): 16% and 6%
  Population Mitotic Cells (%): 37% and 36%
  Population Normal (%): 79% and 73%
  Population Pyknosed Nuclei (%): 15% and 8%
  Population Tubulin-Different-Phenotype (%): 70% and 43%
  Total Cell Count: 374 and 726
HEK-293T; [6]
  Population Apoptotic (%): 68% and 74%
  Population Fragmented Nuclei (%): 9% and 6%
  Population Healthy Nuclei (%): 66% and 76%
  Population Hoechst High Intensity Objects (%): 20% and 25%
  Population Membrane Permeable-Phenotype (%): 4% and 2%
  Population Mitochondria Different-Phenotype (%): 41% and 45%
  Population Mitotic Cells (%): 31% and 25%
  Population Normal (%): 79% and 74%
  Population Pyknosed Nuclei (%): 24% and 16%
  Population Tubulin-Different-Phenotype (%): 68% and 72%
  Total Cell Count: 262 and 245
U2OS; [1]
  Population Apoptotic (%): 100% and 76%
  Population Healthy Nuclei (%): 60% and 87%
  Population Hoechst High Intensity Objects (%): 0%
  Population Membrane Permeable-Phenotype (%): 0% and 2%
  Population Mitochondria Different-Phenotype (%): 0%
  Population Mitotic Cells (%): 0% and 23%
  Population Normal (%): 100%
  Population Pyknosed Nuclei (%): 4% and 7%
  Population Tubulin-Different-Phenotype (%): 93% and 90%
U2OS; [2]
  Population Apoptotic (%): 100% and 76%
  Population Healthy Nuclei (%): 32% and 80%
  Population Hoechst High Intensity Objects (%): 0%
  Population Mitochondria Different-Phenotype (%): 10% and 1%
  Population Mitotic Cells (%): 0% and 24%
  Population Normal (%): 100%
  Population Pyknosed Nuclei (%): 16% and 15%
  Population Tubulin-Different-Phenotype (%): 80%
U2OS; [3]
  Population Apoptotic (%): 100% and 70%
  Population Healthy Nuclei (%): 56% and 86%
  Population Hoechst High Intensity Objects (%): 0%
  Population Membrane Permeable-Phenotype (%): 0% and 2%
  Population Mitochondria Different-Phenotype (%): 0% and 1%
  Population Normal (%): 100%
  Population Pyknosed Nuclei (%): 8% and 10%
  Population Tubulin-Different-Phenotype (%): 100% and 89%
U2OS; [4]
  Population Apoptotic (%): 50% and 64%
  Population Hoechst High Intensity Objects (%): 2% and 0%
  Population Mitotic Cells (%): 50% and 35%
  Population Normal (%): 97% and 100%
  Population Pyknosed Nuclei (%): 22%
  Population Tubulin-Different-Phenotype (%): 75% and 84%
U2OS; [5]
  Population Apoptotic (%): 80% and 72%
  Population Healthy Nuclei (%): 41% and 88%
  Population Hoechst High Intensity Objects (%): 4% and 0%
  Population Membrane Permeable-Phenotype (%): 0% and 2%
  Population Mitochondria Different-Phenotype (%): 0% and 1%
  Population Mitotic Cells (%): 20% and 27%
  Population Normal (%): 96% and 99%
  Population Pyknosed Nuclei (%): 20% and 8%
  Population Tubulin-Different-Phenotype (%): 100% and 95%
U2OS; [6]
  Population Apoptotic (%): 92% and 79%
  Population Hoechst High Intensity Objects (%): 0% and 1%
  Population Mitochondria Different-Phenotype (%): 0% and 3%
  Population Mitotic Cells (%): 7% and 20%
  Population Normal (%): 100% and 98%
  Population Pyknosed Nuclei (%): 34% and 35%
